# PubChem BioAssay AID602266 (Broad Institute, 2012)
# Results filed as inconclusive are left out. Calls of active or inactive are those of the source.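 How the source made its calls: active means compounds whose fitted half-maximal inhibition dose is at most double their top valid tested dose; inconclusive means flat curve with 30 to 70% inhibition, or poor fit; inactive means the rest.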
# Test system: not listed separately
# Test: lowered Hsp90aa transcript levels after heat shock – NIH-3T3 cells, RT-qPCR, cherry-pick, orthogonal assay for HSF1 inhibitor project, dose response (AID 602266)
# Settings: NIH-3T3 HGL cells, heat shock, Hsp90aa mRNA qPCR; at 26 µM (top of the series)
# Summary of the method: (§1)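 Assay system: HGL cells, NIH-3T3 mouse fibroblasts with HSE-driven GFP/luciferase construct. Timing: overnight plating, 90-min compound pretreatment, 90-min heat shock, 1-h recovery. Signal: Two-step multiplex TaqMan RT-qPCR.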
row,Compound,"activity change, negative = inhibition"
1,Cc1c(-c2nc(-c3ccc(C(C)(C)C)cc3)no2)n(C)oc1=O,18.8% (inactive)
2,CC12CCC(=O)C=C1CCC1C2C(O)CC2(C)C1CCC2(O)C(=O)CO (stereo not given),4.01% (inactive)
3,CC1CCCN(c2ncnc3c2cnn3-c2ccc(Cl)cc2)C1 (stereo not given),28.9% (inactive)
4,CC(=O)OCC(=O)[C@@]12OC(C)(C)O[C@@H]1CC1C3C[C@H](F)C4=CC(=O)C=CC4(C)[C@@]3(F)C(O)CC12C (stereo not given in full),-1.11% (inactive)
5,Cc1nc(SCC(=O)Nc2nc3ccccc3s2)c(C#N)c(C)c1C,7.25% (inactive)
6,CCC(=O)O[C@]1(C(=O)CCl)[C@@H](C)C[C@H]2[C@@H]3CCC4=CC(=O)C=C[C@]4(C)[C@@]3(F)[C@@H](O)C[C@@]21C,30.2% (inactive)
7,CCS(=O)(=O)N1Cc2ccccc2CC1C(=O)Nc1nc2ccccc2s1 (stereo not given),33.2% (inactive)
8,Cc1cccc(-n2ncc3c(N(C)C4CCCCC4)ncnc32)c1,27% (inactive)
9,Cc1ccc(/C=N/Nc2ccc(C(=O)O)cc2)s1,32.5% (inactive)
10,O=c1c2ccccc2sc2ccc(C#CC3(O)CCCCC3)cc12,49.4% (inactive)
11,C[C@@H]1C[C@H]2[C@@H]3CCC4=CC(=O)C=C[C@]4(C)[C@@]3(F)[C@@H](O)C[C@]2(C)[C@@]1(O)C(=O)CO,6.93% (inactive)
12,O=C(CN1C(=O)c2ccccc2S1(=O)=O)c1ccc2c(c1)OCCCO2,13.4% (inactive)
13,CC1CCN(c2ccc(-c3cccc(NC(=O)C(F)(F)F)c3)nn2)CC1,37.6% (inactive)
14,COC(=O)c1ccccc1NC(=O)c1ccc(-c2ccc(Br)cc2)o1,4.07% (inactive)
15,C(=N\Nc1nc2ccccc2s1)/c1ccccn1,82.6% (inactive)
16,CC(C)(C)c1ccc(/C=N/Nc2cccc(C(=O)O)c2)cc1,12.9% (inactive)
17,O=C(Nc1ccc(F)cc1F)c1cc2nc3c(c(C(F)(F)F)n2n1)CCCC3,2.56% (inactive)
18,O=[N+]([O-])c1nn(-c2ccc3c(c2)OCCO3)n(O)c1=Nc1ccccc1,29% (inactive)
19,CC(=O)[C@@]1(O)C(C)CC2C3C=C(C)C4=Cc5c(cnn5-c5ccccc5)C[C@]4(C)C3C(O)C[C@@]21C (stereo not given in full),97.3% (inactive)
20,CC(C)Sc1nc(SCC(=O)NCc2ccco2)c2c3c(sc2n1)COC(C)(C)C3,52.6% (inactive)
21,C[C@]12C=CC(=O)C=C1CC[C@@H]1[C@@H]2[C@@H](O)C[C@@]2(C)[C@H]1CC[C@]2(O)C(=O)CO,4.41% (inactive)
22,CN(C(=O)OC(C)(C)C)c1ccc(-c2nc3ccccc3s2)cc1,46.6% (inactive)
23,CCOc1ccc(OCc2cccc(C(=O)N/N=C/c3cccnc3)c2)cc1,37.3% (inactive)
24,N#CCCCC#Cc1ccc2c(c1)COc1c3ccccc3nn1-2,65.7% (inactive)

# Test system: NIH-3T3 HGL cells, heat shock, Hsp90aa mRNA qPCR
# Test: as above
# Settings: not given
# Summary of the method: as §1
row,Compound,AC50 [nM]
1,CC1=C(C(=O)OCc2ccc3c(c2)OCO3)C(c2ccc(F)cc2)NC(=O)N1 (stereo not given),1390
